Source: ChEMBL document CHEMBL1159338, “New dimeric naphthopyrones from Aspergillus niger” (J Nat Prod, 2003)
Calls of active or inactive are those of the source. No cut-off for these calls is given here.

Legend:
[1] = molecular target: Telomerase reverse transcriptase (Homo sapiens) (UniProt O14746); assay: Inhibition of human telomerase activity by TRAP assay; conditions: concentration not given here
How it was run: (§1)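 TRAP format: DMSO-dissolved samples in a 50 µL mix with HT1080 cell extract, pH 8.3 Tris-HCl/KCl/MgCl2/EGTA/Tween 20 buffer, TS primer, 50 µM each dNTP, 2 U Taq and [32P]dCTP; CX primer held under wax. Extension ran 30 min at 23 °C, then 90 °C for 90 s and 31 PCR cycles. Products were bound to DE-51 paper and scintillation-counted. Inhibition was taken relative to DMSO, minus RNase-treated extract background.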

[2] = molecular target: DNA polymerase I, thermostable (Thermus aquaticus) (UniProt P19821); assay: Inhibition of Taq polymerase in RNase treated human HT1080 cells at 100 ug/mL by PCR; assay type: cell-based; conditions: HT-1080
DNA polymerase I, thermostable (Thermus aquaticus), sequence (P19821 whole entry): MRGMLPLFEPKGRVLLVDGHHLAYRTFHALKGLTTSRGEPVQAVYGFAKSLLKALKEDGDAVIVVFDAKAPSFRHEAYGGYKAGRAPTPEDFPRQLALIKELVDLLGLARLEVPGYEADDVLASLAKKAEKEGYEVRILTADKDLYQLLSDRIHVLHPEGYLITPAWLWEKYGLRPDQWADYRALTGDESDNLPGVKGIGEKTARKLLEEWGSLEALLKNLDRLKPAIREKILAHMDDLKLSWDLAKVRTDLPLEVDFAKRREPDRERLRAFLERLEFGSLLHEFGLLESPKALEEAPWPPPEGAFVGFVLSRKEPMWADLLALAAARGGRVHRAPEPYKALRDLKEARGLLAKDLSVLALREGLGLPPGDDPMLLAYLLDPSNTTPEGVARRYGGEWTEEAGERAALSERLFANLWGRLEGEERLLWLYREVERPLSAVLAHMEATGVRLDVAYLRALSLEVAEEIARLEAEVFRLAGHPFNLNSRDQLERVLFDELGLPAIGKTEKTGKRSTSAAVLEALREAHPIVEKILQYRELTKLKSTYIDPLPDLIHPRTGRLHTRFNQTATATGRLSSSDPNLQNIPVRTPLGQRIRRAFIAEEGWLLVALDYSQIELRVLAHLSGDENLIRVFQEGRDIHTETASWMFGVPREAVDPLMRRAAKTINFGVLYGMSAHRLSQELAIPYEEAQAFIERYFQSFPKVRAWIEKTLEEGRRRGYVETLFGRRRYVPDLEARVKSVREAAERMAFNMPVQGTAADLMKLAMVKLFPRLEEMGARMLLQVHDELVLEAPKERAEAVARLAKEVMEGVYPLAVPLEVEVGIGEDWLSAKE

[3] = molecular target: Telomerase reverse transcriptase (Homo sapiens) (UniProt O14746); assay: Inhibition of human telomerase activity at 100 ug/mL by TRAP assay; how it was run: as §1

Telomerase reverse transcriptase (Homo sapiens), sequence (O14746 whole entry): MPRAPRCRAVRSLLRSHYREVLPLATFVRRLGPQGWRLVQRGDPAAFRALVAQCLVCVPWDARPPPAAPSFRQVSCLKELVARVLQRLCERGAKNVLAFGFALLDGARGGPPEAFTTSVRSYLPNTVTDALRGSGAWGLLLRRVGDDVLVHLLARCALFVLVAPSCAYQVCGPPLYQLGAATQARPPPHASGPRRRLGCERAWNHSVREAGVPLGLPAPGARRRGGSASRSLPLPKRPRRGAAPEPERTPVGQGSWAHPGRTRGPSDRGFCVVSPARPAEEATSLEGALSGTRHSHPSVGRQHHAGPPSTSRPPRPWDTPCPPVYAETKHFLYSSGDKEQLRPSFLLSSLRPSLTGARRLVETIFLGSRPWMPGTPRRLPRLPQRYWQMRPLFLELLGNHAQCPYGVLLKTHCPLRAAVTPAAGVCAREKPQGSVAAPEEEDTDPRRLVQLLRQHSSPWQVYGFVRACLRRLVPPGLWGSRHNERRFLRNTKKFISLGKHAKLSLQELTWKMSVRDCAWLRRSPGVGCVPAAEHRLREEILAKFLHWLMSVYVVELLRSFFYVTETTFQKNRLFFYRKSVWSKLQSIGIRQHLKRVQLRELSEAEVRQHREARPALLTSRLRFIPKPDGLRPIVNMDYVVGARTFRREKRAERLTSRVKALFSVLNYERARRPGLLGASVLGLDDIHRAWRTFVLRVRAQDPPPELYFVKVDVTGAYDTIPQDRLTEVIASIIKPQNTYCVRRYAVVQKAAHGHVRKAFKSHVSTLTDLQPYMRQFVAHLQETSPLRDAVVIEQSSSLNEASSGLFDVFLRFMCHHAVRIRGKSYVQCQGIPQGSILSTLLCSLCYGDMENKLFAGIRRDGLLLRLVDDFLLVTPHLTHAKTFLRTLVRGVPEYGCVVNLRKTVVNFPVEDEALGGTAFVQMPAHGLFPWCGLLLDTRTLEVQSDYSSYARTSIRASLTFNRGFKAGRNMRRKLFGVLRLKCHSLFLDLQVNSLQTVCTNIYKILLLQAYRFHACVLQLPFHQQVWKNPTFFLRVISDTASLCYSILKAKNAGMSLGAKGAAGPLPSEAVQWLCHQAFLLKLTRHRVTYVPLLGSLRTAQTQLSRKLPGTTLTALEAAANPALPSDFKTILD

| SMILES | inhibition [1] | inhibition [2] | Activity [3] |
| --- | --- | --- | --- |
| COc1cc(OC)c2c(O)c3c(=O)cc(C)oc3c(-c3c(OC)cc4cc5oc(C)cc(=O)c5c(O)c4c3OC)c2c1 | 52% | 49% | inactive |
| COc1cc(OC)c2c(O)c3c(=O)cc(C)oc3c(-c3c(OC)cc4cc(O)c5c(=O)cc(C)oc5c4c3OC)c2c1 | 40% | 40% | inactive |

Now from value to compound:

| inhibition [1] | inhibition [2] | Activity [3] | SMILES |
| --- | --- | --- | --- |
|  |  | inactive | COc1cc(OC)c2c(c1)c(-c1c(OC)cc3cc4oc(C)cc(=O)c4c(O)c3c1OC)c(O)c1c(=O)cc(C)oc12 |
| 41% | 40% | inactive | COc1cc(OC)c2c(O)c3c(=O)cc(C)oc3c(-c3c(O)cc4cc(O)c5c(=O)cc(C)oc5c4c3OC)c2c1 |
|  |  | inactive | COc1cc(OC)c2c(c1)c(-c1c(OC)cc3cc(O)c4c(=O)cc(C)oc4c3c1OC)c(O)c1c(=O)cc(C)oc12 |
